Assay results published in ChEMBL document CHEMBL1121966, “(2R*,3S*)-1-[125I]Iodo-2,3-bis(4-hydroxyphenyl)pentane ([125I]iodonorhexestrol) and (2R*,3S*)-1-[77Br]Bromo-2,3-bis(4-hydroxyphenyl)pentane ([77Br]bromonorhexestrol), two gamma-emitting estrogens that show receptor-mediated uptake by target tissues in vivo” (1982).

Tests used:
[1] = Muscle/blood distribution ratio was determined in immature female rats at 6 hr; type: functional
In short: (§1)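 Dual-label study in immature 25-day female Sprague-Dawley rats (ca. 50 g). Each received 2 μCi [77Br]bromo tracer (≤1.25 pmol/dose) and 2 μCi 16α-[125I]iodoestradiol (2 pmol/dose) by tail or jugular vein, in ethanol diluted with saline/rat serum 1:1. Rats were killed at 3 or 6 h; blood and 11 tissues were weighed and counted. Five rats per time point; mean ± SD.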

[2] = organism: Rattus norvegicus; experiment: Percent injected dose per gram blood at 3h; type: functional; in short: as §1
[3] = organism: Rattus norvegicus; experiment: Percent injected dose per gram Uterus at 1 hr; type: functional
In short: (§2)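 Immature (25-day, ca. 50 g) Sprague-Dawley female rats received an iv injection (jugular or tail vein) of HPLC-purified tracer in ethanol plus 0.9% NaCl/rat serum 1:1. Doses were 2 μCi [125I]iodo tracer (≤15 pmol), or 2 μCi [77Br]bromo tracer (≤1.25 pmol) with 2 μCi 16α-[125I]iodoestradiol. Animals were killed at 1 h; blood and tissues were weighed and γ-counted. Blocking: coinjected unlabeled estradiol, 9 μg (iodo) or 18 μg (bromo). Mean ± SD.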

[4] = organism: Rattus norvegicus; experiment: Percent injected dose per gram kidney at 1 hr with unlabeled estradiol; type: functional; in short: as §2
[5] = organism: Rattus norvegicus; experiment: Percent injected dose per gram kidney at 6 hr; type: functional; in short: as §1
[6] = Lung/blood distribution ratio was determined in immature female rats at 3h; type: functional; in short: as §1
[7] = Esophagus/blood distribution ratio was determined in immature female rats at 6 hr; type: functional; in short: as §1
[8] = Thyroid/blood distribution ratio was determined in immature female rats at 6 hr; type: functional
In short: (§3)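 Immature (25 day) female Sprague-Dawley rats (ca. 50 g) were dosed iv (jugular or tail vein) in ethanol plus 0.9% NaCl/rat serum (1:1). Doses were 2 μCi of [125I]iodonorhexestrol (≤15 pmol/dose), or 2 μCi each of [77Br]bromonorhexestrol (≤1.25 pmol/dose) and 16α-[125I]iodoestradiol (2 pmol/dose). Rats were killed at 1, 3 or 6 h; blood and tissues were weighed and γ-counted. Thyroid weight assumed 0.005 g/100 g body weight. Mean ± SD.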

[9] = organism: Rattus norvegicus; experiment: Percent injected dose per gram Ovaries at 1 hr with unlabeled estradiol; type: functional; in short: as §2
[10] = organism: Rattus norvegicus; experiment: Percent injected dose per gram Ovaries at 6 hr; type: functional; in short: as §1
[11] = organism: Rattus norvegicus; experiment: Percent injected dose per gram liver at 1 hr; type: functional; in short: as §3
[12] = Ovary/blood distribution ratio was determined in immature female rats at 3h; type: functional; in short: as §1
[13] = Liver/blood distribution ratio was determined in immature female rats at 1 hr; type: functional; in short: as §2
[14] = Tissue/blood distribution ratio was measured in immature female rats at 1 hr; type: functional; in short: as §3
[15] = Uterus/blood distribution ratio was measured in immature female rats at 1 hr; type: functional; in short: as §3
[16] = organism: Rattus norvegicus; experiment: Percent injected dose per gram thyroid at 6 hr; type: functional, Thyroid gland; in short: as §3
[17] = Kidney/blood distribution ratio was determined in immature female rats at 6 hr; type: functional; in short: as §1
[18] = Ovary/blood distribution ratio was determined in immature female rats at 1 hr with unlabeled estradiol; type: functional; in short: as §2
[19] = organism: Rattus norvegicus; experiment: Percent injected dose per gram Muscle at 1 hr with unlabeled estradiol; type: functional; in short: as §2
[20] = Ovary/blood distribution ratio was determined in immature female rats at 6 hr; type: functional; in short: as §1
[21] = organism: Rattus norvegicus; experiment: Percent injected dose per gram thyroid at 1 hr; type: functional, Thyroid gland; in short: as §3
[22] = Esophagus/blood distribution ratio was determined in immature female rats at 3h; type: functional; in short: as §1
[23] = organism: Rattus norvegicus; experiment: Percent injected dose per gram kidney at 1 hr; type: functional; in short: as §2
[24] = organism: Rattus norvegicus; experiment: Percent injected dose per gram liver at 1 hr with unlabeled estradiol; type: functional
In short: (§4)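 Same iv biodistribution in immature female rats, killed at 1 h, with unlabeled estradiol coinjected to block receptor uptake: 9 μg with [125I]iodonorhexestrol (3 rats), 18 μg with the [77Br]bromonorhexestrol/16α-[125I]iodoestradiol pair (5 rats). Tissue and blood radioactivity were counted as % injected dose/g and tissue-to-blood ratio.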

[25] = organism: Rattus norvegicus; experiment: Percent injected dose per gram blood at 6 hr; type: functional; in short: as §1
[26] = Uterus/blood distribution ratio was measured in immature female rats at 3h; type: functional; in short: as §3
[27] = organism: Rattus norvegicus; experiment: Percent injected dose per gram thyroid at 1 hr with unlabeled estradiol; type: functional, Thyroid gland; in short: as §4
[28] = Esophagus/blood distribution ratio was determined in immature female rats at 1 hr with unlabeled estradiol; type: functional; in short: as §2
[29] = organism: Rattus norvegicus; experiment: Percent injected dose per gram Muscle at 6 hr; type: functional; in short: as §1
[30] = organism: Rattus norvegicus; experiment: Percent injected dose per gram Muscle at 1 hr; type: functional; in short: as §2
[31] = Liver/blood distribution ratio was determined in immature female rats at 3h; type: functional; in short: as §1
[32] = Kidney/blood distribution ratio was determined in immature female rats at 1 hr; type: functional; in short: as §2
[33] = Tissue/blood distribution ratio was measured in immature female rats at 6 hr; type: functional; in short: as §3
[34] = Kidney/blood distribution ratio was determined in immature female rats at 1 hr with unlabeled estradiol; type: functional; in short: as §2
[35] = Spleen/blood distribution ratio was determined immature female rats at 3h; type: functional; in short: as §3
[36] = Spleen/blood distribution ratio was determined immature female rats at 6 hr; type: functional; in short: as §3
[37] = organism: Rattus norvegicus; experiment: Percent injected dose per gram esophagus at 1 hr with unlabeled estradiol; type: functional; in short: as §2
[38] = organism: Rattus norvegicus; experiment: Percent injected dose per gram blood at 1 hr; type: functional; in short: as §2
[39] = organism: Rattus norvegicus; experiment: Percent injected dose per gram spleen at 1 hr; type: functional; in short: as §3
[40] = organism: Rattus norvegicus; experiment: Percent injected dose per gram esophagus at 6 hr; type: functional; in short: as §1

Compound `C[C@]12CC[C@@H]3c4ccc(O)cc4CC[C@H]3[C@@H]1C[C@@H](I)[C@@H]2O` has a Ratio [1] of 0.27, an Injected dose [2] of 0.46% and an Injected dose [3] of 9.59%. It also gave an Injected dose [4] of 2.77%, an Injected dose [5] of 0.4% and a Ratio [6] of 0.67. The Ratio [7] was 0.76, the Ratio [8] was 472.6 and the Injected dose [9] was 2.47%. For the same compound, the Injected dose [10] was 0.52%, the Injected dose [11] was 2.37% and the Ratio [12] was 2.03. For the same compound, the Ratio [13] was 3.55, the Ratio [14] was 1 and the Ratio [15] was 9.54. The Injected dose [16] was 276.6%, the Ratio [17] was 3.49 and the Ratio [18] was 1.36. The Injected dose [19] was 0.92%, the Ratio [20] was 2.49 and the Injected dose [21] was 7.46%. For the same compound, the Ratio [22] was 0.47, the Injected dose [23] was 1.48% and the Injected dose [24] was 4.91%. The Injected dose [25] was 0.22%, the Ratio [26] was 7.36 and the Injected dose [27] was 11.9%. For the same compound, the Ratio [28] was 0.95, the Injected dose [29] was 0.05% and the Injected dose [30] was 0.53%. It also gave a Ratio [31] of 4.76, a Ratio [32] of 2 and a Ratio [33] of 1. It also gave a Ratio [34] of 1.4, a Ratio [35] of 0.27 and a Ratio [36] of 0.35. For the same compound, the Injected dose [37] was 1.07%, the Injected dose [38] was 0.47% and the Injected dose [39] was 0.43%. It also gave an Injected dose [40] of 0.14%.
